pIC50: −log10 of the molar value. Activity calls are given as the source filed them. The calls are words filed in the database; no cut-off is given here.
How the values were obtained:
Plasmodium falciparum [1] = test: Antimalarial activity against Plasmodium falciparum 3D7 infected in human erythrocytes after 96 hrs in presence of 1 uM pantothenate by SYBR green fluorescence-based method; format: functional, organism-based; details: 3D7, 96 h
Method in brief: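 Blood-stage parasites cultured 96 h in medium with 1 μM pantothenate across a range of compound concentrations; IC50 is the concentration giving 50% inhibition of proliferation. Each experiment run in triplicate, 2–7 independent experiments; mean ± range/2 (n = 2) or SEM (n = 3–7).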

[2] = target: T1, Pantothenate kinase, putative (Plasmodium falciparum (isolate 3D7)) (UniProt Q8ILP4); test: Inhibition of pantothenate kinase in Plasmodium falciparum 3D7 trophozoites at 100 uM using [14C]pantothenate as substrate after 15 to 60 mins by TopCount scintillation counting method relative to control
T1 sequence (whole entry): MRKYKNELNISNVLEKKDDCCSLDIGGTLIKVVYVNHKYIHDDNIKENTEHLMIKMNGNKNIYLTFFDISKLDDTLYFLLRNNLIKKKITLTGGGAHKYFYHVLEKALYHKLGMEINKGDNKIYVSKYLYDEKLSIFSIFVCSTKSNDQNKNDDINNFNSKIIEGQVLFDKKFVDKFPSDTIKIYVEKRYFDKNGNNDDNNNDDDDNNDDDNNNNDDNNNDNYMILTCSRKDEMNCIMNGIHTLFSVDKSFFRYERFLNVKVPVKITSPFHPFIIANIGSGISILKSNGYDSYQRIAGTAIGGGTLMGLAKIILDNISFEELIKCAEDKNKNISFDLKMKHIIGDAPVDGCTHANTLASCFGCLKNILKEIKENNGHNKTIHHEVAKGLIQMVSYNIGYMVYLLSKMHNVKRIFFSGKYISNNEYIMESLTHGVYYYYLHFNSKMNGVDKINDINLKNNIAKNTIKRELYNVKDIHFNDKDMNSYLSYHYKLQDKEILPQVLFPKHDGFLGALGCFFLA
Method in brief: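 [14C]Pantothenate phosphorylation by PanK in P. falciparum lysate with compound at 100 μM. Pantothenate was 1.8 μM for R-compounds and 1 μM for S-compounds. Incubation period was pre-set within the linear range; percent inhibition versus DMSO-only controls. 3–8 experiments in duplicate, SEM.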

[3] = target: T1, Pantothenate kinase, putative (Plasmodium falciparum (isolate 3D7)); test: Inhibition of pantothenate kinase in Plasmodium falciparum 3D7 trophozoites at 1 to 100 uM using [14C]pantothenate as substrate after 15 mins by TopCount scintillation counting method
Method in brief: (§1)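 PanK activity in P. falciparum lysate with 1.8 μM [14C]pantothenate and increasing compound concentrations, 15 min incubation within the linear range. Percent inhibition from [14C]pantothenate phosphorylated versus no compound. 2–5 experiments in duplicate; mean ± range/2 or SEM.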

[4] = Cytotoxicity against HEK293 cells assessed as inhibition of cell proliferation at 100 uM after 96 hrs by CellTiter-Glo assay relative to control; format: cell-based; details: human
Method in brief: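 HEK-293 proliferation measured over 96 h with compound at 100 μM; percent inhibition reported.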

[5] = Cytotoxicity against human WI38 cells assessed as inhibition of cell proliferation at 100 uM after 48 hrs by CellTiter-Glo assay relative to control; format: cell-based, WI-38
Method in brief: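 WI-38 proliferation measured over 48 h with compound at 100 μM; percent inhibition reported.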

Plasmodium falciparum [6] = test: Ratio of IC50 for Plasmodium falciparum 3D7 infected in human erythrocytes in presence of 100 uM pantothenate to IC50 for Plasmodium falciparum 3D7 infected in human erythrocytes in presence of 1 uM pantothenate; format: functional
Method in brief: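 Paired 96 h proliferation assays with parasites in medium containing 100 μM versus 1 μM pantothenate. Fold-increase = IC50 at 100 μM pantothenate divided by IC50 at 1 μM. Two independent experiments in triplicate; error is range/2.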

[7] = Drug metabolism in human erythrocytes infected with Plasmodium falciparum 3D7 trophozoites assessed as esterase-mediated compound hydrolysis at 1 mM after 3 hrs by 1H-13C-HSQC NMR analysis; format: ADME, cell-based; details: 1000 µM
Method in brief: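 Infected erythrocytes (>95% parasitemia) incubated 3 h with 13C3-labelled or unlabelled compound. Metabolites were extracted from about 2 × 10^8 parasites and analysed by 1H-13C HSQC in D2O with 200 μM TSP as shift reference. Two independent experiments.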

[8] = Selectivity index, ratio of cytotoxic concentration for HEK293 cells to IC50 for Plasmodium falciparum 3D7 infected in human erythrocytes in presence of 1 uM pantothenate; format: toxicity, cell-based; details: read-out: Selectivity Index
[9] = Selectivity index, ratio of cytotoxic concentration for human WI38 cells to IC50 for Plasmodium falciparum 3D7 infected in human erythrocytes in presence of 1 uM pantothenate; format: toxicity, cell-based; details: read-out: Selectivity Index
[10] = target: T2, Pantothenate kinase, putative (Plasmodium falciparum (isolate 3D7), UniProt Q8ILP4); test: Inhibition of pantothenate kinase in Plasmodium falciparum 3D7 trophozoites using [14C]pantothenate as substrate after 15 mins by TopCount scintillation counting method; method in brief: as §1
T2 sequence (Q8ILP4 whole entry): T1 sequence (whole entry)

[11] = Cysteine reactivity at pH 7.4 after 2 hrs by 1H NMR analysis; format: physicochemical; details: pH 7.4, 2 h
Method in brief: (§2)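 Compound mixed with glutathione or L-cysteine at pH 7.4 and monitored by NMR for 2 h. The first spectrum was acquired 15 min after mixing. N-ethylmaleimide served as a reactive Michael acceptor reference.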

Plasmodium falciparum [12] = test: Antimalarial activity against blood stage of Plasmodium falciparum in presence of pantothenate by [3H]hypoxanthine incorporation assay; format: functional, organism-based
[13] = Cysteine reactivity at pH 7.4 after 15 mins by 1H NMR analysis; format: physicochemical; details: pH 7.4, 0.25 h; method in brief: as §2

Row | SMILES | pIC50 (Plasmodium falciparum [1]) | inhibition [2] | inhibition at 96 h, 100 µM [4] [%] | inhibition at 48 h, 100 µM [5] [%] | Ratio IC50 (Plasmodium falciparum [6]) | also measured
1 | COC(=O)/C=C/NC(=O)[C@H](O)C(C)(C)CO | < 3.70 | > 90% | 0 | 4 |  | inhibition [3]: Active
2 | CCOC(=O)/C=C/N1CCCCCC1=O | 3.74 | inactive |  |  | 0.9 | 
3 | CC(C)(CO)[C@@H](O)C(=O)N/[13CH]=[13CH]/[13C](=O)O |  |  |  |  |  | Drug metabolism [7]: Metabolite_Detected
4 | CC(C)(CO)[C@H](O)C(=O)N/C=C\C(=O)O | < 4.00 | < 25% | -11 | -19 |  | 
5 | CCOC(=O)/C=C\NC(=O)[C@H](O)C(C)(C)CO | < 3.70 | < 25% | -6 | 1 |  | 
6 | CCOC(=O)/C=C/NC(=O)[C@H](O)C(C)(C)CO | 3.80 | > 90% | -5 | 36 | >1.3 | inhibition [3]: Active; selectivity ratio [8]: > 0.6; selectivity ratio [9]: > 0.6
7 | CC(C)(CO)[C@@H](O)C(=O)N/C=C/C(=O)OCc1ccccc1 | 4.89 | > 90% | 5 | 19 | >7.7 | pIC50 [10]: 6.85; Drug metabolism [11]: Metabolite_Notdetected; selectivity ratio [8]: > 8; selectivity ratio [9]: > 8
8 | CC(C)(CO)[C@H](O)C(=O)N/C=C\C(=O)OCc1ccccc1 | < 4.00 | < 25% | -7 | -2 |  | 
9 | CC(C)(C)OC(=O)/C=C/NC(=O)[C@H](O)C(C)(C)CO | 4.38 | > 90% | -1 | 0 | 3.1 | inhibition [3]: Active; selectivity ratio [8]: > 2; selectivity ratio [9]: > 2
10 | CC(C)(CO)[C@@H](O)C(=O)N/[13CH]=[13CH]/[13C](=O)OCc1ccccc1 |  |  |  |  |  | Drug metabolism [7]: Metabolite_Notdetected
11 | CCOC(=O)/C=C\NC(=O)[C@@H](O)C(C)(C)CO | < 4.00 | < 25% | -6 | -6 |  | 
12 | CC(C)(CO)[C@@H](O)C(=O)N/C=C/C(=O)O | 4.44 | 87% | -17 | -23 | >2.8 | pIC50 (Plasmodium falciparum [12]): 4.41; pIC50 [10]: 4.85; Drug metabolism [11]: Metabolite_Notdetected; selectivity ratio [8]: > 3; selectivity ratio [9]: > 3
13 | CC(C)(C)OC(=O)/C=C/NC(=O)[C@@H](O)C(C)(C)CO | < 4.00 | < 25% | -8 | 14 |  | 
14 | CC(C)(CO)[C@@H](O)C(=O)N/C=C\C(=O)OCc1ccccc1 | 4.05 | < 25% | 7 | 4 | 0.9 | 
15 | CCN1C(=O)C=CC1=O [N-ETHYLMALEIMIDE] |  |  |  |  |  | Drug metabolism [13]: Metabolite_Detected
16 | COC(=O)/C=C\NC(=O)[C@H](O)C(C)(C)CO | < 3.70 | < 25% |  |  |  | 

Row | SMILES | pIC50 (Plasmodium falciparum [1]) | inhibition [2] | inhibition at 96 h, 100 µM [4] [%] | inhibition at 48 h, 100 µM [5] [%] | Ratio IC50 (Plasmodium falciparum [6]) | also measured
17 | COC(=O)/C=C/NC(=O)[C@@H](O)C(C)(C)CO | < 4.00 | < 25% | -2 | -18 |  | 
18 | CCOC(=O)/C=C/N1CCCCCCC1=O | 4.03 | inactive |  |  | 1 | 
19 | CCOC(=O)/C=C/NC(=O)c1ccccc1 | 3.80 | inactive |  |  | 1 | 
20 | CC(C)(CO)[C@H](O)C(=O)N/C=C/C(=O)OCc1ccccc1 | < 4.00 | < 25% | -6 | 19 |  | 
21 | CCOC(=O)/C=C/NC(=O)[C@@H]1OC(C)(C)OCC1(C)C | 3.84 | inactive |  |  | 0.9 | 
22 | CC(C)(C)OC(=O)/C=C\NC(=O)[C@@H](O)C(C)(C)CO | < 4.00 | < 25% | -11 | 26 |  | 
23 | CCOC(=O)/C(C)=C/NC(=O)[C@H](O)C(C)(C)CO | < 3.70 | Active |  |  |  | inhibition [3]: inactive
24 | CCOC(=O)/C(C)=C/NC(=O)[C@@H]1OC(C)(C)OCC1(C)C | 4.03 | inactive |  |  | 1 | 
25 | CCOC(=O)/C(C)=C/NC(=O)c1ccccc1 | 3.92 | inactive |  |  | 1 | 
26 | CC(C)(C)OC(=O)/C=C\NC(=O)[C@H](O)C(C)(C)CO | 4.41 | < 25% | -9 | -14 | 1 | 
27 | CCOC(=O)/C=C/NC(=O)c1cccnc1 | < 3.70 | inactive |  |  |  | 
28 | CCOC(=O)/C=C/NC(=O)[C@@H](O)C(C)(C)CO | < 4.00 | < 25% | -9 | -6 |  | 
29 | CCOC(=O)/C=C/N1CCCCCCCC1=O | 4.21 | inactive |  |  | 1.4 | 
30 | COC(=O)/C=C\NC(=O)[C@@H](O)C(C)(C)CO | < 4.00 | < 25% | -12 | -20 |  | 
31 | CC(C)(CO)[C@H](O)C(=O)N/C=C/C(=O)O | < 4.00 | < 25% | -10 | 17 |  | 
32 | CC(C)(CO)[C@@H](O)C(=O)N/C=C\C(=O)O | < 3.70 | < 25% |  |  |  | 

— ChEMBL document CHEMBL4138249, “Structure-activity analysis of CJ-15,801 analogues that interact with Plasmodium falciparum pantothenate kinase and inhibit parasite proliferation” (Eur J Med Chem, 2018)
